From ChEMBL document CHEMBL3286113, “New potent antibacterial oxazolidinone (MRX-I) with an improved class safety profile” (J Med Chem, 2014)
Converted amounts (≈) assume the structure as drawn.

Assays:
Enterococcus faecium = assay: Bacteriostatic activity against vancomycin-resistant Enterococcus faecium; type: functional
Rattus norvegicus [1] = assay: Toxicity in female rat assessed as effect on RBC count at 20 mg/kg/day, po bid administered for 4 weeks (reference value: 7.28 x 10^12/L); type: organism-based; parameters: route oral; settings: in vivo, 672 h
Rattus norvegicus [2] = assay: Toxicity in female rat assessed as effect on WBC count at 200 to 300 mg/kg/day, po bid administered for 4 weeks (reference value: 3.66 x 10^9/L); type: organism-based; parameters: route oral; settings: in vivo, 672 h
[3] = Tmax in male rat at 45 mg/kg, po; type: ADME, organism-based; parameters: dose 45 mg/kg, route oral; settings: in vivo
Summary of the method: (§1)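 Male and female rats received single oral doses of 5, 15 or 45 mg/kg, with 5 mg/kg iv as a reference arm. Tmax was read from the plasma concentration–time profile for each gender.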

[4] = Tmax in po dosed dog; type: ADME, organism-based, Canis lupus familiaris; settings: in vivo
[5] = Cmax in human at 800 mg, po administered as single dose with meal measured on day 15; type: ADME, organism-based; parameters: dose 800 mg, route oral; settings: in vivo
Summary of the method: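 Randomized, double-blind, placebo-controlled multiple-dose study in 32 healthy subjects, half male and half female. Each dose was taken with a meal, at 600 or 800 mg, 28 doses over 15 days. A single dose on days 1 and 15 gave full PK; BID (Q12h) dosing ran on days 2–14.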

Staphylococcus aureus [6] = assay: Antibacterial activity against Staphylococcus aureus measured after 2 serial passages; type: functional
[7] = AUC (0 to infinity) in fasted human at 300 mg, po administered as single dose; type: ADME, organism-based; parameters: dose 300 mg, route oral, time infinity; settings: plasma
Summary of the method: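 Single-dose, three-period Latin-square crossover in 12 healthy volunteers (6 of each gender). Each received single oral 300, 600 and 900 mg doses under fasting conditions, with a 1-week washout between doses. PK parameters, including AUC0−inf, came from a noncompartmental model.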

Rattus norvegicus [8] = assay: Toxicity in female rat assessed as effect on neutrophil count at 100 mg/kg/day, po bid administered for 4 weeks (reference value: 22.4%); type: organism-based; parameters: route oral; settings: in vivo, 672 h
Streptococcus pneumoniae = assay: Bactericidal activity against penicillin intermediate-sensitive Streptococcus pneumoniae; type: functional
Staphylococcus aureus [9] = assay: Antibacterial activity against Staphylococcus aureus measured after 6 serial passages; type: functional
Enterococcus faecalis = assay: Antibacterial activity against vancomycin-sensitive Enterococcus faecalis ATCC 29212; type: functional
[10] = Tmax in female rat at 15 mg/kg, po; type: ADME, organism-based; parameters: dose 15 mg/kg, route oral; settings: in vivo; summary of the method: as §1
Staphylococcus aureus [11] = assay: Antibacterial activity against methicillin-sensitive Staphylococcus aureus ATCC 29213 in mouse thigh infection model assessed as reduction of log10 CFU per thigh at 20 mg/kg, po; type: functional
Summary of the method: (§2)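 Mouse thigh infection with S. aureus ATCC29213 (MSSA), 10 animals per dosing group. Oral doses were 5, 10, 20, 40 and 80 mg/kg. The read-out was log CFU per thigh after treatment, and the reduction (ΔLogCFU/thigh) was reported.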

[12] = test system: Streptococcus constellatus; assay: Antibacterial activity against Streptococcus constellatus; type: functional
[13] = Tmax in human at 600 mg, po administered as single dose with meal measured on day 15; type: ADME, organism-based; settings: in vivo
Summary of the method: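 Randomized, double-blind, placebo-controlled multiple-dose study in 32 healthy subjects, half male and half female. Dosing was 600 or 800 mg orally with a meal, 28 doses over 15 days. A single dose was given on days 1 and 15 for full PK, with Q12h (BID) dosing on days 2−14.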

[14] = AUC (0 to t) in female rat at 5 mg/kg, iv; type: ADME, organism-based; parameters: dose 5 mg/kg, route intravenous; settings: plasma
Summary of the method: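 Rat PK by gender, with single oral doses of 5, 15 and 45 mg/kg and an iv dose of 5 mg/kg. Tmax, Cmax, T1/2 and AUC0−t were reported per gender.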

Staphylococcus aureus [15] = assay: Antibacterial activity against methicillin-resistant Staphylococcus aureus by agar dilution method; type: functional
Summary of the method: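 MIC determined by agar dilution across S. aureus/MRSA isolates; MIC90 is the concentration inhibiting 90% of strains tested.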

Canis familiaris = assay: Dose normalized AUC (0 to t) in po dosed dog; type: ADME, organism-based, Canis lupus familiaris; settings: in vivo
Staphylococcus aureus [16] = assay: Antibacterial activity against methicillin-sensitive Staphylococcus aureus ATCC 29213 in mouse thigh infection model assessed as reduction of log10 CFU per thigh at 40 mg/kg, po; type: functional; summary of the method: as §2
MAO-A = MAO-A (Homo sapiens, UniProt P21397); assay: Ratio of compound IC50 to linezolid IC50 for MAO-A (unknown origin) by fluorescence plate reader analysis; type: ADME
MAO-A, sequence (P21397 whole entry): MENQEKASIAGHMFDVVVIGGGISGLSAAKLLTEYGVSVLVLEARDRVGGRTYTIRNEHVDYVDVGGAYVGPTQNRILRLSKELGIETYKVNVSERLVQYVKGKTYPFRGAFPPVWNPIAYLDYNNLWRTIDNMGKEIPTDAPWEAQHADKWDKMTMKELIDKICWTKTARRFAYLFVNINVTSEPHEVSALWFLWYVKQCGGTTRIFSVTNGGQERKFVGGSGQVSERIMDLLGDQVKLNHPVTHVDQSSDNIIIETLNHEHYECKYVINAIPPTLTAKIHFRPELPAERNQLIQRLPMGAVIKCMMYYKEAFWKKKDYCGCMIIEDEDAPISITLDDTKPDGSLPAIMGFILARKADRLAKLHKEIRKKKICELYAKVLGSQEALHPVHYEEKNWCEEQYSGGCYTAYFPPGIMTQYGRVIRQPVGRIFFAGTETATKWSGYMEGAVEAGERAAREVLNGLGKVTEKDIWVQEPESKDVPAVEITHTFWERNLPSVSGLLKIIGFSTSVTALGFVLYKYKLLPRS

Staphylococcus aureus [17] = assay: Antibacterial activity against Staphylococcus aureus measured after 8 serial passages; type: functional
Staphylococcus = assay: Antibacterial activity against beta-lactamase-negative Staphylococcus; type: functional

Compound: O=C1C=CN(c2c(F)cc(N3C[C@H](CNc4ccon4)OC3=O)c(F)c2F)CC1 [CONTEZOLID]
- MIC (Enterococcus faecium): 1 µg/mL (≈ 2.45 µM)
- MIC50 (Enterococcus faecium): 1 µg/mL (≈ 2.45 µM)
- MIC90 (Enterococcus faecium): 1 µg/mL (≈ 2.45 µM)
- Activity (Rattus norvegicus [1]): 6.82 ×10¹² /L
- Activity (Rattus norvegicus [2]): 2.72 ×10⁹ /L
- Tmax [3]: 60 min
- Tmax [4]: 30 min
- Cmax [5]: 26400 ng/mL
- MIC (Staphylococcus aureus [6]): 2 µg/mL (≈ 4.9 µM)
- AUC(0-inf) [7]: 29200 ng·h/mL
- Activity (Rattus norvegicus [8]): 18.4%
- MIC50 (Streptococcus pneumoniae): 0.5 µg/mL (≈ 1.22 µM)
- MIC90 (Streptococcus pneumoniae): 0.5 µg/mL (≈ 1.22 µM)
- MIC (Staphylococcus aureus [9]): 2 µg/mL (≈ 4.9 µM)
- MIC (Enterococcus faecalis): 1 µg/mL (≈ 2.45 µM)
- Tmax [10]: 70.2 min
- deltalog10CFU (Staphylococcus aureus [11]): 3.33
- MIC50 [12]: 0.5 µg/mL (≈ 1.22 µM)
- MIC90 [12]: 1 µg/mL (≈ 2.45 µM)
- Tmax [13]: 36 min
- AUC(0-t) [14]: 25200 ng·h/mL
- MIC50 (Staphylococcus aureus [15]): 0.5 µg/mL (≈ 1.22 µM)
- MIC90 (Staphylococcus aureus [15]): 0.5 µg/mL (≈ 1.22 µM)
- AUCt/dose (Canis familiaris): 1664 ng·h/mL/mg/kg
- deltalog10CFU (Staphylococcus aureus [16]): 3.42
- selectivity ratio (MAO-A): 5.2
- MIC (Staphylococcus aureus [17]): 2 µg/mL (≈ 4.9 µM)
- MIC50 (Staphylococcus): 0.5 µg/mL (≈ 1.22 µM)
- MIC90 (Staphylococcus): 0.5 µg/mL (≈ 1.22 µM)
